High-throughput results as filed in PubChem.
The entries come from a sample that favours hits as a whole.
PfG6PD inh = PfG6PD (Plasmodium falciparum) enzyme inhibition. actives 0.78% (n = 350,000). PfGluPho enzyme, NADPH resazurin-diaphorase fluorescence. AID 504690. inhibition, % at 20 µM;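 active = inhibition reaching at least a set limit at 20 µM in the primary screen, cut at about 59% in these data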;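 note: 0% = DMSO wells with substrate and 100% = DMSO wells lacking glucose-6-phosphate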
Lmaj promast = reduces viability of Leishmania major promastigotes | resazurin fluorescence viability | inhibition, % at 10 µM | actives 9% (n = 200,000);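 note: promastigotes grown with compound for 44 hours at 28 °C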
G6PDH counter = inhibits Leuconostoc G6PDH, flagging false hits in G6PDH-based assays | Purified L. mesenteroides G6PDH, diaphorase/resazurin coupled fluorescence, 45 min | inhibition, % at 5 µM | actives 0.12% (n = 200,000) | AID 1020
Redox H2O2 prof = compounds producing H2O2 with reducing agent – biochemical, NIH compound library profiling, artefact control for MLSCN library redox annotation, primary screen. activation, % at 10 µM. DTT-dependent redox cycling H2O2, phenol red/HRP absorbance; 100% = 100 µM peroxide control, 0% = buffer. actives 0.03% (n = 200,000);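 active = activation of at least 50% relative to the plate's high and low controls in the primary single-dose screen; inactive = activation below 50%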;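 note: compound incubated with DTT at 0.8 mM final as the reducing agent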
Diaph act CS = diaphorase activation or chemical reduction counter-screen | AID 1229 | Diaphorase/resazurin coupled assay, resorufin fluorescence, 16 min; active compounds read high; 1 = vehicle wells, 0 = NADH-free wells | actives 0.005% (n = 190,000) | activation factor at 20 µM;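 active = diaphorase activity raised at least twofold by the compound at 20 µM; inactive = activation factor below 2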
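System – purified diaphorase enzyme from Clostridium kluyveri · Input – enzyme 0.07 U/mL final · Also added – final NADH 0.114 mM, resazurin 0.1 mM · Measured by – fluorescence of resorufin, 544 nm excitation, 590 nm emission · Timing – 16 min enzyme reaction, ambient temperature · Measure – resorufin increase flagging diaphorase activators or reducers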
Diaph inh CS = diaphorase inhibition or chemical oxidation counter-screen | diaphorase resazurin-to-resorufin fluorescence, NADH, 16 min; bacterial (C. kluyveri) enzyme, not human | inhibition, % at 20 µM | actives 0.69% (n = 190,000) | AID 1217;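 active = primary screen inhibition at 20 µM above a set limit, cut at about 50% in these data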;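 note: plate controls were DMSO with full reaction for no effect and wells lacking NADH for full effect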
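Test system: Clostridium kluyveri diaphorase enzyme / Quantity: diaphorase at 0.14 U/mL in enzyme working solution / Incubation: 16-min room-temperature incubation before reading / Benchmarks: NADH-free wells as positive control, DMSO-only neutral wells / Signal: resorufin fluorescence 544/590 nm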
* = called active by the depositor; / = no result shown. Cut-off read from the data, not from the text of the source, unless noted: active = inhibition above about 50%; inactive = the rest.

SMILES	PfG6PD inh	Lmaj promast	G6PDH counter	Redox H2O2 prof	Diaph act CS	Diaph inh CS
CC1N(C)c2cc(NC(=O)c3cccs3)c(P(=O)(Nc3ccc([N+](=O)[O-])cc3)N3CCOCC3)cc2C1(C)C (stereo not given)	14	59*	-5	-2	0.7	27
CCN1/C(=C2\SC(=S)N(Cc3ccccc3)C2=O)Sc2ccccc21	-19	-5	-18	1	0.9	8
O=S(=O)(Nc1nc2ccccc2nc1Cl)c1cccc(C(F)(F)F)c1	-15	/	/	/	/	/
OCc1ccccc1N=c1ssnc1Cl	/	-1	3	0	0.8	16
CCNC(=O)c1sc(=S)n(CC)c1N	12	-9	7	2	1	1
Cc1ccc(C)c(N2C(=O)CC(N3CCN(Cc4ccc5c(c4)OCO5)CC3)C2=O)c1 (stereo not given)	-9	87*	-1	0	1	-4
Cc1ccc2nc(-c3cccc(S(=O)(=O)N(C)C)c3)cn2c1	50	17	6	0	0.9	6
Cc1cccc(OCCOc2ccccc2C=C(C#N)C#N)c1	10	94*	-10	0	0.8	16
COc1c(O)cccc1[C@@H](O)C1CCN(CCc2ccc(F)cc2)CC1	7	/	/	/	/	/
CC(C)N1CC=C2C(C#N)=C(N)C(C#N)(C#N)C(c3ccccc3)C2C1 (stereo not given)	8	-3	0	-4	0.7	27
CCOC(=O)c1c(-c2ccc(C)cc2)csc1NC(=O)C1CC=CCC1C(=O)O (stereo not given)	-31	-1	0	2	0.9	14
O=C(/C=C/c1ccccc1)NNc1ccc(Cl)cc1	-6	99*	4	1	1	-4
COc1cc(CNCCSc2nnnn2C)cc(Br)c1OCc1ccccc1	-16	56*	2	-2	1.1	-5
CN(CCC(=O)c1ccccc1)CCC(=O)c1ccccc1	11	/	/	/	/	/
COc1ccccc1CN(C)C[C@@H]1OCc2cnnn2CCCC(=O)N([C@H](C)CO)C[C@H]1C	-2	/	/	/	/	/
COc1ccc(OCc2nc3c4cc(OC)c(OC)cc4nc(=S)n3[nH]2)cc1	42	-10	-63	1	0.1	92*
COC(=O)/C(=C\c1ccc2c(c1)c1ccccc1n2C)NC(=O)c1ccccc1	14	63*	-20	0	0.8	16
C#CCOCCOCCOCCNc1nc(N2CCN(C(=O)CCCCCCCCCCNC(=O)[C@H](CCCCN)n3cc(C)nn3)CC2)nc(N2CCN(C(=O)CCCCCCCCCCNC(=O)[C@H](CCCCN)n3cc(CCCC(=O)O)nn3)CC2)n1	59*	/	/	/	/	/
O=C(NCc1ccccc1Cl)C1CCN(C(=O)c2ccc(F)cc2)CC1	10	/	/	/	/	/
Cc1ccc(-n2sc3ccccc3c2=O)cc1S(=O)(=O)N1CCCCC1	127*	89*	-12	1	0.5	46
CCCCOP(=O)(OCCCC)C1(NS(=O)(=O)c2ccccc2)C=CC(=O)c2ccccc21 (stereo not given)	29	100*	9	-4	0.6	42
COc1ccc(CCNC(=O)c2ccc(CNS(=O)(=O)c3ccc(C(C)(C)C)cc3)cc2)cc1OC	5	12	-26	0	0.9	6
C=CCN=c1scc(-c2ccc3c(c2)NC(=O)CO3)n1/N=C(\C)c1ccccn1	17	57*	5	0	0.9	9
O=C(/C=C/c1cccs1)c1cc(Br)ccc1OC(=O)N1CCOCC1	3	72*	-5	2	0.9	13
CCOC(=O)c1[nH]c2ccccc2c1NC(=O)Nc1ccc(OC)cc1	-21	0	2	1	0.9	14
SMILES	PfG6PD inh	Lmaj promast	G6PDH counter	Redox H2O2 prof	Diaph act CS	Diaph inh CS
CSc1cccc(N2CC(C(=O)NCCC3=CCCCC3)CC2=O)c1 (stereo not given)	5	/	/	/	/	/
Cc1cccc(OC2CCN(Cc3c(C(=O)N4CCCC4)nc4ccccn34)CC2)c1	3	99*	18	-1	0.9	11
c1ccc(N2CCN(c3nc4ccccc4[nH]3)CC2)nc1	-15	-4	5	0	0.3	67*
CC#CC[N+](C)(C)CCCCCCCCCCCC	-2	100*	1	0	0.9	8
CCOC(=O)c1ccc(NC(=O)CNNC(=O)COc2ccccc2C)cc1	10	/	/	/	/	/
COc1ccccc1N=C(C)C1=C(O)CC(c2ccccc2)CC1=O (stereo not given)	6	53*	8	-1	0.9	11
N#CC1=C(N)Oc2cc3ccccc3cc2C1c1cccnc1 (stereo not given)	10	85*	17	-3	0.8	21
CCOC(=O)c1[nH]c2c(c1-c1ccccc1)C(=O)CC(c1ccc(OC)c(OC)c1)C2 (stereo not given)	12	54*	12	0	0.9	14
COc1ccc(-c2cc(-c3ccccc3O)[nH]n2)cc1	32	99*	10	-8	0.8	21
Cc1cc(Cl)c(S(=O)(=O)N2CCCCCC2)cc1OCC(=O)NC1CCCCC1	-10	96*	0	0	0.9	14
COc1cc(C=C2CCCC(=Cc3ccc(OCC4CO4)c(OC)c3)C2=O)ccc1OCC1CO1 (stereo not given)	5	/	/	/	/	/
Cc1ccc(CNC(=O)C(Cc2ccccc2)NS(=O)(=O)c2cccs2)cc1 (stereo not given)	-9	59*	16	0	0.8	24
C=CCOc1c(Cl)cc(C(=S)N2CCCC2)cc1OCC	-9	/	/	/	/	/
Cc1ccc(C(c2nnnn2Cc2cccs2)N2CCN(C(=O)c3ccco3)CC2)cc1 (stereo not given)	-3	58*	-15	1	0.8	19
Cc1ccc(C(=O)c2cnc3ccccc3c2-c2ccccc2)cc1	-10	57*	2	-4	0.8	15
COc1cc(-c2nc3ccccn3c2/N=C/c2ccccc2)ccc1O	4	8	4	-4	0.8	16
CC1(C)Cc2c(ccc3ccccc23)C(=O)N1	4	39	6	2	0.9	8
Cc1c(NC(=O)CSc2ccccc2F)c(=O)n(-c2ccccc2)n1C	-5	-7	1	-3	0.5	50*
O=C(C1CCN(Cc2ccc(Cl)cc2)CC1)N1CCN(C(c2ccccc2)c2ccccc2)CC1	7	88*	-27	2	0.7	32
Cc1cccnc1NCc1ccc(O)c2ncccc12	5	58*	25	0	0.2	77*
